High-throughput results (PubChem)
HUVEC inhibit: blocks proliferation of human endothelial cells. HUVEC proliferation, CellTiter-Glo luminescence, 72 h; active compounds read low. viability, % at 10 µM (by protocol). actives 1.1% (n = 86,000). AID 648;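 active means viability at or below 30%; inactive means viability above 30%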
ERa coact pot: ER-alpha (human) coactivator binding potentiation; coactivator binding (% of control), % at 25.6 µM; TR-FRET ERalpha-LBD/SRC-Cy5 coactivator binding, 2 h; 100 = basal binding, no effect; P03372; actives 1.3% (n = 86,000); in the data active means activity above about 200%;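 further: binding measured in presence of low estradiol as agonist stimulus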
H69AR inhibit: blocks growth of human H69AR lung tumor cells. H69AR lung tumor viability, ATP luminescence, 72 h; active compounds read low. actives 6% (n = 85,000). viability, % at 10 µM;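 active means viability at or below 40%; inactive means viability above 40%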;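 further: multidrug resistant small cell line overexpressing MRP-1 efflux transporter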
ERa SRC1 inh: blocks coactivator binding to human estrogen receptor alpha; inhibition, % at 25.6 µM; TR-FRET ER-alpha LBD / SRC-1 peptide, estradiol-bound; P03372; actives 1.7% (n = 86,000); in the data active means inhibition above about 50%
ERb coact inh: ER-beta (human) coactivator binding inhibition | actives 1.3% (n = 86,000) | inhibition, % at 25.6 µM | TR-FRET ER-beta LBD / SRC1-Cy5 peptide binding; receptor agonist-loaded with 1 µM estradiol;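 active means compounds whose percent inhibition of the receptor-coactivator binding signal exceeds about 50% in the single-dose screen, limit read from the data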
Target sequence (Q92731 whole entry, looked up, the tested form may be a part): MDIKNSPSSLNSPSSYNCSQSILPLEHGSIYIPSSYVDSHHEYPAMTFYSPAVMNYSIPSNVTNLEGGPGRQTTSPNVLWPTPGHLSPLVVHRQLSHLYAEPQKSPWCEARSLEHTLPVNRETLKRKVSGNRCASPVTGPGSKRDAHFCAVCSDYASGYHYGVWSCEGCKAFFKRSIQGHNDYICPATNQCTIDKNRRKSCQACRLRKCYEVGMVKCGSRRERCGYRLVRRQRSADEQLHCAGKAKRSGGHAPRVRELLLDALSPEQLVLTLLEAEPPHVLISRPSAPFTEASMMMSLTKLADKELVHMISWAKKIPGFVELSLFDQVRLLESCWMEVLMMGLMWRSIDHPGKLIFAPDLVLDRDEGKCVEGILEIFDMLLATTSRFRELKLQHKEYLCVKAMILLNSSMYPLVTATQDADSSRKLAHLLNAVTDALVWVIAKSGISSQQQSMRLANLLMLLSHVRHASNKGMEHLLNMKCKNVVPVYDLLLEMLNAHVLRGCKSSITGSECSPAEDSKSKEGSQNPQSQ
Fibroblast inh: blocks proliferation of human lung fibroblasts; LL 47 human lung fibroblast viability, ATP luminescence; active compounds read low; AID 719; actives 1.1% (n = 85,000); viability, % at 10 µM;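 active means viability at or below 50% in the single dose screen; inactive means viability above 50%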;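 further: compound exposure lasted 72 h before the ATP readout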
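Signal: luminescent ATP detection, CellTiter-Glo; assay system: LL 47 human lung fibroblasts; input: 1,150 cells/well; incubation: overnight cell rest, 72 h compound treatment at 37 °C; measure: % viability versus median cells-only luminescence; medium: IMEM growth medium with 15% fetal bovine serum; dosing: compound addition at 0.1% DMSO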
Large screens that a line does not name were inactive; [ ] = another dose, or the depositor's remark. Hits are enriched below; roughly 9.2% of the tested compounds scored in any of these assays.

O=C(CNS(=O)(=O)c1ccc(Br)s1)N1CCC(N2CCCCC2)CC1	none
CC1=NN(S(=O)(=O)c2ccc(F)cc2)C(=O)c2ccccc2O1	none
Cc1ccc(CSc2nc3ccccc3c(=O)n2Cc2ccco2)cc1	none
Cc1ccc(CCNC(=O)C2CCC(=O)N2C2CCCC2)cc1 (configuration not stated)	none
Cc1cc(C(=O)CSCc2nnc3n(CCC(C)C)c(=O)c4ccccc4n23)c(C)n1C	none
COc1ccccc1-n1c(CNC(=O)c2ccco2)nnc1SCC(=O)Nc1ccc(F)cc1	none
CCC(=O)Oc1ccc(C(=O)Nc2ccc3c(c2)C(=O)N(C2CCCCC2)C3=O)cc1	H69AR inhibit 5.3
COC(=O)C1CCN(C(=O)COc2ccc(Cl)cc2)CC1	none
CCOC(=O)C1CCCN(c2nc3ccccc3nc2C(C#N)C(=O)OCCOC)C1 (configuration not stated)	HUVEC inhibit 25.4
CCOC(=O)c1[nH]c(C)c(C(=O)N2CCN(C(=O)OCC)CC2)c1CC	ERa SRC1 inh 99[fluorescence artefact?]
Cn1c(=O)c2c(nc(CN3CCN(Cc4ccccc4)CC3)n2Cc2ccc(Cl)cc2)n(C)c1=O	H69AR inhibit 10.4, Fibroblast inh 45.4
Cn1c(=O)[nH]c(=O)c2c1nc(SCC(=O)Nc1ccccc1)n2Cc1ccccc1	none
COc1cccc2sc(Nc3nnc(-c4ccccc4Cl)o3)nc12	HUVEC inhibit 2.4, H69AR inhibit 26.6, Fibroblast inh 41.4
O=C1C(c2ccncc2)N(CCC2=CCCCC2)C(=O)CN1C1CCCCC1 (configuration not stated)	none
COC(=O)c1cc(NC(=O)c2ccccc2)c(=O)oc1C/C=N\OCc1ccc(Cl)cc1Cl	none
CC1Cc2ccccc2N1Cc1nc2cc(C(F)(F)F)ccc2c(=O)[nH]1 (configuration not stated)	H69AR inhibit 36.8
CCOc1ccc(S(=O)(=O)Nc2ccccc2SC)cc1	H69AR inhibit 30.5
O=C1CN(C(=O)c2cnccn2)c2ccccc2N1	none (no result: Fibroblast inh)
Cc1ccc(NC(=O)N(Cc2ccc3c(c2)OCO3)Cc2cc3cc4c(cc3[nH]c2=O)OCCO4)cc1	none
CC1CCN(S(=O)(=O)c2ccc(NC(=O)Cn3nnc(-c4ccccc4F)n3)cc2)CC1	ERa SRC1 inh 86.2[fluorescence artefact?], ERb coact inh 62.3[fluorescence artefact?]
CCCN1C2CCCC1CC(NC(=O)c1cc(OC)c(OC)c(OC)c1)C2 (configuration not stated)	none
CCOC(=O)Nc1ccc2c(c1)N(C(=O)CCN1CCOCC1)c1ccccc1S2=O (configuration not stated)	H69AR inhibit 1.9
C=CCOC(=O)N1CCN(c2cccc(C(F)(F)F)c2)CC1	none
O=C(Oc1cncc(Cl)c1)c1ccco1	none
Cc1c(/C=N/n2cnnc2)c2ccccc2n1C	none
COc1ccc(Nc2nc(N3CCCC3)c3ccccc3n2)cc1	HUVEC inhibit 7.7, H69AR inhibit 36, ERa SRC1 inh 68[fluorescence artefact?], Fibroblast inh 20
COc1ccc(/C(N)=N/OC(=O)c2cccc([N+](=O)[O-])c2C)cc1OC	H69AR inhibit 36.4
Cc1cc2ccccc2nc1SCC(=O)N1c2ccccc2CC1C (configuration not stated)	none
CC(C)C(=O)N1CCN(c2ccc(NC(=O)c3ccc4c(c3)OCCO4)cc2Cl)CC1	HUVEC inhibit 3.2, H69AR inhibit 6.2, Fibroblast inh 19
CC(=O)OCC(=O)Nc1ccc(C(C)=O)cc1	H69AR inhibit 38.9
N#CC1=C(N)OC(c2ccccc2)=C(C#N)C1c1ccc2c(c1)OCO2 (configuration not stated)	none
CCNc1nc(NC(C)C)nc(N(C#N)CCOc2ccccc2)n1	H69AR inhibit 27
C[C@@H]1C[C@H](Nc2ccccc2)c2ccccc2N1C(=O)c1cccnc1	H69AR inhibit 19.5
Nc1c(C(=O)C2CC2)sc2nc(-c3cccs3)cc(C(F)(F)F)c12	H69AR inhibit 12
COc1ccc(CNC(=S)Nc2cccc(C)c2C)cc1	none
CCc1c(C)sc(NC(=O)CC#N)c1C#N	ERa SRC1 inh 77[fluorescence artefact?], ERb coact inh 64[fluorescence artefact?]
CCOc1ccc(NS(=O)(=O)c2ccc(NS(=O)(=O)c3ccccc3)cc2)cc1	none
O=C(Nc1ccc2nc(-c3ccccn3)[nH]c2c1)C1CCCCC1	H69AR inhibit 26.1
CC(=O)N1CCN=C1SCc1ccccc1	ERa coact pot 263[fluorescence artefact?]
Cc1cccc(-n2ncc3c(N4CCCc5ccccc54)ncnc32)c1	H69AR inhibit 34.6
C=C1[C@@H](C)C2[C@H](Cc3ccccc3)NC(=O)[C@]23OC(=O)CC[C@H](O)CCC[C@H](C)C/C=C/[C@H]3[C@@H]1O (some centres not stated)	HUVEC inhibit 15, H69AR inhibit 38, Fibroblast inh 25
